Positions count from the first letter of the chain named. In names and notes the source's numbering stands. Entries after “also recorded” stand apart in the source; their conditions may differ. No end group written: not given here.
Experiments:
[1] = target: T1, HSF2BP (Homo sapiens, UniProt O75031); experiment: Mass photometry; format: physicochemical; conditions: 25-100 nM
T1 sequence (O75031 1-334): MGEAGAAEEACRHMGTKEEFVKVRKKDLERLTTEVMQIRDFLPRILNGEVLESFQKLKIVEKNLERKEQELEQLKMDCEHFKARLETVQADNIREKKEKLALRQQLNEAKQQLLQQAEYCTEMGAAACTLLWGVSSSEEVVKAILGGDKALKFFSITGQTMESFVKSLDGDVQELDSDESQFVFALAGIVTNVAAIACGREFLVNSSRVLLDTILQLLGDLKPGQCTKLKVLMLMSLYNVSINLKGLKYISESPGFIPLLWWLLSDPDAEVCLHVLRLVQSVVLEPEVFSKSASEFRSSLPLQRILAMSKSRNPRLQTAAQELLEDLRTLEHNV

[2] = target: T2, HSF2BP + BRCA2-HBD (Homo sapiens, UniProt O75031+P51587); experiment: ITC, BRME1-M versus HSF2BP bound to BRCA2-HBD; format: binding; conditions: 293 K
T2 sequence (O75031 1-334): T1 sequence (O75031 1-334)
T2 sequence (P51587 2291-2342 C2332T partner limits assumed): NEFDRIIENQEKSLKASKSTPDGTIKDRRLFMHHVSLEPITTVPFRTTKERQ

[3] = system: HR intermediates (X-arc) of pICL in Xenopus egg extract; format: biochemical; conditions: HSF2BP 0.45 μM, peptide 1.35 μM
[4] = system: interstrand crosslink repair (pICL) in Xenopus egg extract; experiment: Cisplatin interstrand crosslink repair in Xenopus egg extract; format: biochemical; conditions: HSF2BP 0.45 μM, peptide 1.35 μM
[5] = target: T1, HSF2BP; experiment: ITC, BRME1 peptides versus full-length HSF2BP; format: binding
How it was run: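 Full-length HSF2BP was His-tagged and bacterially expressed (IPTG, 20°C overnight), TEV-cleaved and SEC-purified. Synthetic BRME1 peptides: N, residues 578–601; M, 602–641; C, 649–668. In 25 mM tris pH 7.5, 250 mM NaCl, 5 mM β-mercaptoethanol at 293 and 303 K, 8–13 μM HSF2BP in the cell was titrated with 80–130 μM peptide. Injections of 10 μl every 210 s; first 2-μl injection discarded. Run in duplicate, fitted for stoichiometry, constants and thermodynamics.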

[6] = system: complex formed by HSF2BP and BRCA2-HBD; experiment: Negative-staining EM of ring-shaped HSF2BP-BRCA2-HBD complex; format: binding, human; conditions: 2:1 mix of HSF2BP and BRCA2-HBD
[7] = system: endogenous Xenopus BRCA2; experiment: BRCA2 degradation during interstrand crosslink repair in Xenopus egg extract; format: biochemical; conditions: HSF2BP 0.45 μM, peptide 1.35 μM; 5 to 120 min
[8] = target: T3, HSF2BP helix α1 (Homo sapiens, UniProt O75031); experiment: ITC, BRME1-M versus HSF2BP helix α1 peptide; format: binding
T3 sequence (O75031 19-50 limits assumed): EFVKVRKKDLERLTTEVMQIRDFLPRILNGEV

[9] = target: T1, HSF2BP; experiment: Scanning force microscopy; format: physicochemical
How it was run: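 HSF2BP was diluted 10,000-fold to 12 nM in 25 mM tris-HCl pH 7.5, 250 mM NaCl, 5 mM β-mercaptoethanol. It was deposited for 30 s on freshly cleaved mica, rinsed with water, dried under filtered air, and imaged in air by SFM. Particle volume distributions were obtained by kernel density analysis.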

[10] = target: HSF2BP bound to BRME1-M (complex formed beforehand) (human) (UniProt O75031); experiment: ITC
[11] = system: HeLa cells; format: cell-based, human; conditions: HeLa stably producing the protein; MMC, cisplatin, talazoparib
How it was run: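 HeLa cells in DMEM with 10% fetal calf serum were stably co-transfected (PiggyBac) with GFP-HSF2BP and/or Flag-BRME1 variants, then selected with puromycin (1.5 μg/ml) and G418 (800 μg/ml) for 8 days; mixed populations were used. Seeded 100–1000 cells/well in technical duplicates, drugs added next day: MMC 2 h, cisplatin or talazoparib overnight. Coomassie-stained colonies counted on day 10.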

[12] = target: the molecule itself; experiment: SEC-MALS
[13] = target: T4, HSF2BP + BRME1-M (Homo sapiens, UniProt O75031+Q0VDD7); experiment: ITC, BRCA2 fragments versus HSF2BP bound to BRME1-M; format: binding; conditions: 293 K
T4 sequence (O75031 1-334): T1 sequence (O75031 1-334)
T4 sequence (Q0VDD7 602-641 partner limits assumed): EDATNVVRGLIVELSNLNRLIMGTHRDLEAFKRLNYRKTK

[14] = target: the molecule itself; experiment: crystal structure
[15] = SFM on mica, in air, HSF2BP at 12 nM

Molecule: EDATNVVRGLVIELSNLNRLIMGTHRDLEAFKRLNYRKTK [BRME1-M]
- effect on / state of HSF2BP oligomers, in words [1]: the HSF2BP tetramer is dissociated into dimers; also recorded: disassembles the 24-nucleotide oligomer complexes, yielding to a mix between octamers, tetramers, and dimers; also recorded: caused disassembly of the ring-shaped complex and enrichment in double-octamers, octamers, and tetramers
- ΔG ([2]; first of two lines): -10 kcal/mol
- ΔH ([2]; first of two lines): -4.4 kcal/mol
- ─TΔS ([2]; first of two lines): -5.60 kcal/mol
- ΔH ([2]; second of two lines): -5.8 kcal/mol
- ─TΔS ([2]; second of two lines): -4.40 kcal/mol
- effect on HR repair intermediates, in words [3]: specifically suppressed the reduction in the formation of HR repair intermediates
- effect on interstrand crosslink repair, in words [4]: reverted the inhibitory effect of HSF2BP on the interstrand crosslink repair reaction
- ΔG ([5]; 293 K): -10.6 kcal/mol
- ΔH ([5]; 293 K): -5.7 kcal/mol
- ─TΔS ([5]; 293 K): -4.90 kcal/mol
- ΔG ([5]; 303 K): -10.7 kcal/mol
- ΔH ([5]; 303 K): -8.2 kcal/mol
- ─TΔS ([5]; 303 K): -2.50 kcal/mol
- effect on ring-shaped complexes, in words [6]: near-complete disappearance of the large ring-shape complexes
- effect on HSF2BP-induced BRCA2 degradation, in words [7]: completely abolished
- ΔH ([8]; 293 K): -1.2 kcal/mol
- ─TΔS ([8]; 293 K): -9.00 kcal/mol
- ΔH ([8]; 303 K): -7.6 kcal/mol
- ─TΔS ([8]; 303 K): -2.90 kcal/mol
- effect on HSF2BP-BRCA2-HBD oligomers, in words ([9]; SFM, HSF2BP:BRME1-M = 1:1): complete disappearance of the 24-nucleotide oligomer population

Molecule: BRCA2 fragment 2213–2342 (from UniProt P51587 2213-2342) (domain or fragment)
- dH [10]: -10.9 kcal/mol

Molecule: BRME1-C: synthetic peptide, human BRME1 residues 649 to 668 (PYPSKGPGNIPRGDPPWREL)
- effect on HR repair intermediates, in words [3]: no such effect
- effect on interstrand crosslink repair, in words [4]: no such effect
- binding to HSF2BP, in words ([5]; 30°C): does not bind HSF2BP

B1: HSF2BP H80A-R84A (natural protein, human, UniProt O75031 1-334, looked up)
chain: T1 sequence (O75031 1-334) with H80A, R84A
- effect on cell resistance to DNA damage, in words [11]: compromised cell survival as HSF2BP wild type
- stoichiometry N [12]: 8

B2: C78A-C120S-C128A (protein, UniProt O75031 1-334, looked up, variant C78A C120S C128A)
Heat shock factor 2-binding …: T1 sequence (O75031 1-334) with C78A, C120S, C128A
- effect on cell resistance to DNA damage, in words [11]: sensitized HeLa cells less than the wild-type protein

B3: armadillo domain: HSF2BP armadillo domain alone (E122-V334) (protein)
chain: EMGAAACTLLWGVSSSEEVVKAILGGDKALKFFSITGQTMESFVKSLDGDVQELDSDESQFVFALAGIVTNVAAIACGREFLVNSSRVLLDTILQLLGDLKPGQCTKLKVLMLMSLYNVSINLKGLKYISESPGFIPLLWWLLSDPDAEVCLHVLRLVQSVVLEPEVFSKSASEFRSSLPLQRILAMSKSRNPRLQTAAQELLEDLRTLEHNV
- particle volume, larger peak [9, 15]: ~90 nm^3
- particle volume, smaller peak [9, 15]: ~35 nm^3

B4: BRCA2_2213–2342: BRCA2 fragment 2213–2342 (protein, UniProt P51587 2213-2342, looked up, fragment)
chain: STYSKDSENYFETEAVEIAKAFMEDDELTDSKLPSHATHSLFTCPENEEMVLSNSRIGKRRGEPLILVGEPSIKRNLLNEFDRIIENQEKSLKASKSTPDGTIKDRRLFMHHVSLEPITCVPFRTTKERQ
- ΔH [13]: -10.9 kcal/mol
- ─TΔS [13]: -1.70 kcal/mol
- Kd ([13]; pH 7.5, 10 μM complex in cell, 55 to 60 μM BRCA2 fragment in syringe): 7.8 nM

B5: HSF2BP helix α1 peptide (residues 19 to 50) (peptide, UniProt O75031 19-50, looked up)
peptide: T3 sequence (O75031 19-50 limits assumed)
- stoichiometry N [14]: 4

B6: BRME1: Flag-BRME1 stably produced in HeLa cells (protein, UniProt Q0VDD7 1-668, looked up)
Break repair meiotic …: MTKRKKLRTSGEGLCPPKPLKNPRLGDFYGDPQSSMLGCLHHPEEPEGKLGPVPSTQQHGEEPGKAVSSSPDEETGSPCRLLRQPEKEPAPLPPSQNSFGRFVPQFAKSRKTVTRKEEMKDEDRGSGAFSLETIAESSAQSPGCQLLVETLGVPLQEATELGDPTQADSARPEQSSQSPVQAVPGSGDSQPDDPPDRGTGLSASQRASQDHLSEQGADDSKPETDRVPGDGGQKEHLPSIDSEGEKPDRGAPQEGGAQRTAGAGLPGGPQEEGDGVPCTPASAPTSGPAPGLGPASWCLEPGSVAQGSPDPQQTPSRMGREGEGTHSSLGCSSLGMVVIADLSTDPTELEERALEVAGPDGQASAISPASPRRKAADGGHRRALPGCTSLTGETTGESGEAGQDGKPPGDVLVGPTASLALAPGSGESMMGAGDSGHASPDTGPCVNQKQEPGPAQEEAELGGQNLERDLEGFRVSPQASVVLEHREIADDPLQEPGAQQGIPDTTSELAGQRDHLPHSADQGTWADSLAVELDFLLDSQIQDALDASDFEAPPEQLFPSGNKPGPCWPGPSSHANGDPVAVAKAQPRTFVGIQASEASRMEDATNVVRGLIVELSNLNRLIMGTHRDLEAFKRLNYRKTKLGGKAPLPYPSKGPGNIPRGDPPWREL
modifications: Flag tag
- effect on cell resistance to DNA damage, in words [11]: cancels the disruptive effect of HSF2BP on cancer cell resistance to DNA damage; also recorded: no effect on the cell sensitivity to DNA damage; also recorded: completely abolished the sensitization induced by HSF2BP

From paper PMC10610910 (Science Advances, 2023)
